NTR1 ag – agonists of human NTR1, primary screen, imaging, U2OS cells, beta-arrestin-GFP, high content; NTR1-U2OS beta-arrestin-GFP spot imaging, agonist mode; activation, % at 20 µM; hit rate 0.17% among 330,000; Neurotensin receptor type 1 (Homo sapiens), P30989; AID 493036, 2011;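 active = activation at or above 40% of the spot to cytoplasm intensity ratio, with at least 20 cells analyzed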;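 also: 0% = DMSO without peptide and 100% = 100 nM NTR1 peptide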
Target sequence (P30989 whole entry, looked up): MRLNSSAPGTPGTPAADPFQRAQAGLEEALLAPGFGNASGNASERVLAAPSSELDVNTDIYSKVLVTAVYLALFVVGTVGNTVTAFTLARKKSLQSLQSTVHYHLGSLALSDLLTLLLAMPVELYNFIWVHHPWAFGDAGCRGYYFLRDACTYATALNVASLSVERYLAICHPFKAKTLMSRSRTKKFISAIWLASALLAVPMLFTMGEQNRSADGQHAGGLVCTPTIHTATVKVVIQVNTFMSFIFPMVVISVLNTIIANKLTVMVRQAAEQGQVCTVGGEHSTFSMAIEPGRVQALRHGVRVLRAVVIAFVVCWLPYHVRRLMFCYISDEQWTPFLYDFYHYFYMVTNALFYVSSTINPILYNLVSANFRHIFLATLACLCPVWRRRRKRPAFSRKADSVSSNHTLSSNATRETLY
Arr AP2 block – inhibitors of beta-arrestin/AP2 binding, primary screen, biochemical, GPCR trafficking, flow cytometry | AID 504490, 2011 | FITC-arrestin peptide / GST-AP2 beads; AP2 beta2 appendage carries R879A mutation | inhibition, % at 10 µM | hit rate 0.31% among 340,000;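 active = inhibition above a set limit, near 3 SD of compounds lacking own fluorescence, cut at about 54% in these data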;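 also: plate controls were DMSO wells for no effect and 5 µM unlabelled arrestin peptide for full effect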
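Material – GST-tagged AP2 beta2-adaptin appendage (R879A) on 4 µm glutathione beads · Probe or stimulus – fluorescein-tagged arrestin peptide at 50 nM final · Timing – 12 min plus 1 h, RT · Detection – bead flow cytometry, FITC channel · Read-out basis – inhibition as reduced fluorescein signal on beads, percent · Medium – PBS plus Tween 20 (0.05%) and BSA (0.1%)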
PLCg1 inh – PLC-gamma1 enzyme inhibitors, primary screen, biochemical, fluorescence, purified enzyme; inhibition, % at 12.2 µM; hit rate 0.84% among 370,000; AID 720700, 2013; fluorogenic substrate
PLCb3 inh – human PLC-beta3 inhibitors, primary screen, biochemical, fluorescence; Purified PLC-beta3, fluorogenic substrate; inhibition, % at 12.2 µM; hit rate 0.18% among 370,000; in the data active = inhibition above about 11%;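 also: 0% = median of compound wells on plate and 100% = full blocker control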
PLCgamma1 ctr – PLC-gamma1 enzyme inhibitors, counter-screen for PLC-beta3 inhibitor project, biochemical, fluorescence; inhibition, % at 12.3 µM; hit rate 3.1% among 3,300; purified PLC-gamma1, fluorogenic substrate; shares compounds with PLCg1 inh
PLCbeta3 conf – PLC-beta3 inhibitor confirmation, biochemical, fluorescence, purified enzyme; shares compounds with PLCg1 inh; fluorogenic substrate fluorescence; inhibition, % at 12.3 µM; hit rate 1% among 3,300; AID 743261, 2014; in the data active = inhibition above about 11%
* = called active by the depositor; . = no result given. A selection: hits, their analogues and other compounds. The true share with any hit is near 1.3%. Rule as the data show it, unless noted: active = inhibition above about 9.5%; inactive = the rest.

SMILES	NTR1 ag	Arr AP2 block	PLCg1 inh	PLCb3 inh	PLCgamma1 ctr	PLCbeta3 conf
C[C@H]1C2CC(OC(=O)Nc3ccc4c(c3)OCO4)C(C2)[C@H]2CCCCN21 (stereo partly drawn)	.	.	7.5	0.8	.	.
COc1ccccc1-c1cc(C(=O)Nc2ccc(F)cc2F)no1	3.3	-4.2	11.7*	5.3	-117.8	-105.1
CCC(Sc1nc(C)cc(C)n1)C(=O)Nc1cc(C)on1 (stereo not drawn)	0.3	30.6	11.2*	10.9*	-5.9	-1.2
COc1ccc(C(=O)NC(=S)Nc2cccc(NC(=O)c3ccco3)c2)cc1[N+](=O)[O-]	4.3	-2.7	13.2*	5.0	-0.6	1.3
N#C/C(=C\c1ccco1)C(=O)NCC1CCCO1 (stereo not drawn)	0.1	6.6	11.2*	12.8*	1.7	5.2
COCC(O)CSc1c([N+](=O)[O-])nc(C)n1Cc1ccc(OC)c([N+](=O)[O-])c1 (stereo not drawn)	0.0	17.3	10.2*	2.5	7.4	4.8
Cc1nn(CC(=O)N2CCN(c3ccccc3)CC2)c(C)c1[N+](=O)[O-]	0.6	19.8	-0.1	-5.8	.	.
CCCNC(=O)c1cccc(Cn2nc(C)c(Br)c2C)c1	-2.5	5.0	12.2*	7.9	-2.4	0.2
O=C(O)c1ccc(NC2=C/C(=N/S(=O)(=O)c3ccccc3)c3ccccc3C2=O)cc1	2.4	38.2	11.3*	7.4	18.5*	8.2
Cc1ccc(S(=O)(=O)N2CCN(C(=O)Cn3nc(C)c([N+](=O)[O-])c3C)CC2)c(C)c1	-0.5	23.2	10.0*	-8.3	-0.4	2.4
COC(=O)[C@]12C[C@H](CC(=O)NCc3cccc4ccccc34)C(=O)N(Cc3ccc4c(c3)OCO4)C1=C[C@H](COCc1ccccc1)O[C@@H]2C	.	.	-1.2	-2.0	.	.
Cc1ccccc1-c1ccc2c(c1)[C@@H]1C[C@H]3[C@@H](CN1CC2)[C@H](C)ON3C	.	.	-10.7	-12.3	.	.
O=C(CCSCc1ccccc1F)N1CCN(c2ccccn2)CC1	-0.8	5.3	10.0*	2.1	-6.5	-4.3
N/C(=N\N=C\c1cccs1)SC1CC(=O)N(c2cccc([N+](=O)[O-])c2)C1=O (stereo not drawn)	1.7	-17.1	-0.4	0.6	.	.
Cc1ccc(C(NC(=O)N2CC(C)OC(C)C2)C(Cl)Cl)cc1F (stereo not drawn)	1.0	-15.2	7.0	13.4*	-1.3	3.6
COc1ccc(NC(=O)c2ccccn2)cc1S(=O)(=O)N1CCOCC1	-1.2	9.3	1.5	-0.4	.	.
CCNC(=O)O[C@@H]1C=C[C@@H](C#Cc2ccc(C(C)(C)C)cc2)O[C@@H]1COC(C)=O	.	.	1.1	0.2	.	.
COc1ccc(NC(=O)N(C)C[C@H]2Oc3c(NC(=O)NC(C)C)cccc3C(=O)N([C@H](C)CO)C[C@@H]2C)cc1	-1.5	0.6	3.3	11.2*	-7.8	-1.8
CC1CN(c2ccc([N+](=O)[O-])c(NCCOc3ccccc3)c2)CCN1 (stereo not drawn)	-2.0	1.0	7.7	11.2*	-0.2	1.0
CCCCc1c(-c2ccccc2OC)ncn1Cc1ccccc1Cl	.	.	-0.2	-4.5	.	.
Cn1c(=O)n(C)c2cc(NC(=O)c3ccc(F)cc3)c(Br)cc21	1.6	1.1	-1.4	-8.3	.	.
CCn1c(=O)n(CC(=O)N2CCCN(Cc3ccccc3)CC2)c(=O)c2ccccc21	.	.	2.2	1.2	.	.
COC(=O)C1CN(CC(C)C)CCS(=O)(=O)N1Cc1ccc(C(F)(F)F)cc1 (stereo not drawn)	.	.	-0.7	3.2	.	.
Cc1ccc(/C=C/C(=O)O)cc1S(=O)(=O)NCC1CCCO1 (stereo not drawn)	0.4	-8.5	0.7	0.4	.	.
CN(C)c1ccc(/C=N/NC(=O)c2nonc2N)cc1[N+](=O)[O-]	2.8	-14.3	9.8*	2.4	-3.2	4.9
SMILES	NTR1 ag	Arr AP2 block	PLCg1 inh	PLCb3 inh	PLCgamma1 ctr	PLCbeta3 conf
COc1ccc(CNCCC(c2ccccc2)c2ccc(OC(C)C)cc2)cc1OC (stereo not drawn)	8.1	8.5	10.5*	6.8	1.5	4.5
CCOc1ccc(/C=N/NC(=O)Cc2csc(Nc3cccc(C(F)(F)F)c3)n2)c(OCC)c1	16.4	6.8	-3.5	-3.3	.	.
CCN(C(=O)COC(=O)c1ccc(OCc2c(C)noc2C)cc1)c1ccccc1	0.6	-0.7	14.0*	2.5	-1.2	-0.1
C(=C\c1ccccc1)/CSc1nnc(COc2ccccc2)n1Cc1ccco1	.	.	-1.4	-3.2	.	.
O=C(C1CCCN(Cc2ccc(Br)cc2)C1)N1CCCCC1 (stereo not drawn)	2.3	-11.1	13.2*	2.7	-5.2	-1.7
NC(=O)SCC(=O)Nc1ccc(Cl)cc1	3.7	18.2	0.5	2.0	.	.
COc1ccc(Cl)c(OC)c1C(=O)NC(=O)Nc1nc(C)nc(C)n1	-0.2	8.1	5.2	-6.1	.	.
O=c1[nH]ncc(N/N=C\c2ccncc2)c1Cl	-0.8	-0.6	8.5	10.6*	2.1	4.1
C[C@@H]1OC(C2CCCCC2)N(C)[C@H]2C[C@H]3c4[nH]c5c(-c6ccc7c(c6)OCO7)cccc5c4CCN3C[C@@H]12 (stereo partly drawn)	.	.	-25.8	-30.4	.	.
COc1cccc(-c2ncn(CCc3ccccc3OC)c2CC(C)C)c1	.	.	1.9	3.3	.	.
O=C(Cn1cncn1)c1ccc(Cl)cc1	-0.7	-1.1	3.0	-2.2	.	.
COC(=O)[C@H](C(C)C)N(Cc1cn(CC2CCCCC2)nn1)S(=O)(=O)c1ccc(F)cc1Br	.	.	3.5	0.8	.	.
Cc1ccc(CNC(=O)O[C@H]2CC[C@@]34CCCN3C(=O)CCC[C@H]4[C@H]2C)o1	.	.	-0.4	1.3	.	.
NC(=O)c1c(N)[nH]c(C(=O)c2ccccc2)c1-c1cccc2ccccc12	.	.	-26.7	-34.0	.	.
CN[C@H]1C[C@H]2c3cc(-c4ccccc4C)ccc3CCN2C[C@H]1[C@H](C)O	.	.	-22.5	-30.8	.	.
Cc1ccc(-n2c(Cc3cccs3)nnc2SCc2ccc(Br)cc2)cc1	.	.	-1.4	-0.5	.	.
COC(=O)c1cc(=O)n(Cc2ccc3c(c2)OCO3)c(=Nc2ccc(F)cc2)s1	4.9	-6.8	-0.4	1.1	.	.
CCn1c(SCC(=O)c2ccccc2)nc2c(c1=O)SC(C)C2 (stereo not drawn)	0.2	13.9	11.5*	1.9	-4.4	-0.4
Cc1ccc2c(=O)[nH]c(Nc3nc(C)cc(-c4ccccc4)n3)nc2c1	16.4	-12.1	10.6*	-4.1	-4.9	-2.2
CSc1ncccc1C(=O)NC1CCCc2c1cnn2-c1ccc(C)c(C)c1 (stereo not drawn)	1.8	23.1	11.4*	-7.8	1.9	0.1
CC1=CC(=O)C(C(C)C)=C/C1=N/OC(=O)c1cccc([N+](=O)[O-])c1	1.5	3.4	0.3	-0.8	.	.
O=S1(=O)C=CCN1Cc1cn(Cc2cccc(C(F)(F)F)c2)nn1	.	.	-0.9	0.8	.	.

Compound activity as filed in PubChem BioAssay.
